Results from ChEMBL document CHEMBL4477201, “Imidazopyridine and Pyrazolopiperidine Derivatives as Novel Inhibitors of Serine Palmitoyl Transferase” (J Med Chem, 2016).
The source made the active and inactive calls. The calls are words filed in the database; no cut-off is given here.

Key:
[1] = target: T1, Serine palmitoyltransferase 1 (Homo sapiens, UniProt O15269); test: Inhibition of human SPT1 expressed in microsomes of HEK293 cells incubated for 1hr by LC/MS analysis
T1 sequence (O15269 whole entry): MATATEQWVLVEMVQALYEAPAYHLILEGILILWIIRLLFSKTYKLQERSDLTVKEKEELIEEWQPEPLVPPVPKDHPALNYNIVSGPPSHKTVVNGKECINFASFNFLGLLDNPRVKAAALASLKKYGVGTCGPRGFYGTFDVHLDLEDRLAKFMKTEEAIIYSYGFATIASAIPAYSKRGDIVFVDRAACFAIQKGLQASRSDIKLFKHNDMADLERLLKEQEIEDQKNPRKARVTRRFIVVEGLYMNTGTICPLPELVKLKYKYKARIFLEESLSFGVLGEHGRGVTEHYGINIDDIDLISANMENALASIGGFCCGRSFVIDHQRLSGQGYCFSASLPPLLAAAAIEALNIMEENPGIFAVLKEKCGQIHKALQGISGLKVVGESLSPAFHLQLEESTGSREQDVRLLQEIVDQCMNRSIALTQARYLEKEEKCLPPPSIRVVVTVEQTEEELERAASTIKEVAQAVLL
Summary of the method: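 SPT source was a microsomal fraction from HEK293 cells, with serine and palmitoyl coenzyme A as substrates. Formation of 3-ketodeoxysphinganine quantified by LC/MS. Inhibition determined at 10 concentrations per compound to give IC50.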

[2] = target: T2, Serine palmitoyltransferase 1 (Homo sapiens) (UniProt O15269); test: (§1) Inhibition of SPT1 in human MCF7 cells assessed as suppression of 14C-serine incorporation into ceramide incubated for 2 hrs in presence of 4-HPR; format: cell-based
T2 sequence (whole entry): T1 sequence (O15269 whole entry)
Summary of the method: (§2)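 Human MCF-7 cells incubated 2 h with a range of compound concentrations or DMSO control media. Medium contained 14C-serine plus 25 uM 4-HPR to activate SPT. 14C-serine-labeled ceramide products quantified to give EC50.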

[3] = target: T1, Serine palmitoyltransferase 1; test: as §1; format: cell-based; summary of the method: as §2
[4] = Fraction unbound in rat; format: ADME
Rattus norvegicus [5] = test: Increase in HDL level in cholic acid/cholesterol-fed Sprague-Dawley rat model of dyslipidemia administered bid through oral gavage measured after 1 week by FPLC analysis relative to vehicle-treated control; format: functional, organism-based
Summary of the method: (§3)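 Sprague Dawley rats fed a cholic acid/cholesterol diet for 14 days, then dosed orally BID for 7 days at five dose levels, n=6. Serum ceramides and VLDL and HDL cholesterol compared with vehicle (dose 0). Mean ± SEM; Dunnett's test, p<0.05.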

[6] = Dissociation constant, pKa of the compound; format: physicochemical
[7] = Lipophilicity, log P of compound; format: physicochemical; conditions: octanol/water
[8] = Drug uptake in diet-induced obese C57Bl/6 mouse liver at 1 mg/kg, po qd for 4 weeks measured 6 hrs post last dose; format: ADME, organism-based; conditions: read-out: Drug uptake
Summary of the method: (§4)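 Male DIO mice dosed orally for 4 weeks. Sacrificed 6 h after the last dose. Compound measured in serum (ng/mL) and liver (ng/g), and the liver:serum ratio calculated.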

[9] = AUC (0 to 24 hrs) in Sprague-Dawley rat at 1 mg/kg, iv; format: ADME, organism-based; parameters: time < 24 hr, dose 1 mg/kg, route intravenous; conditions: in vivo
Summary of the method: (§5)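 Single dose to fasted male Sprague Dawley rats, IV at 1 mg/kg or oral at 3 mg/kg. Plasma levels followed to derive AUC0-24hr, Cmax, half-life, Vdss and oral bioavailability.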

[10] = Cmax in Sprague-Dawley rat at 1 mg/kg, iv; format: ADME, organism-based; parameters: dose 1 mg/kg, route intravenous; conditions: in vivo; summary of the method: as §5
[11] = Half life in Sprague-Dawley rat at 1 mg/kg, iv; format: ADME, organism-based; conditions: in vivo; summary of the method: as §5
[12] = Volume of distribution at steady state in Sprague-Dawley rat at 1 mg/kg, iv; format: ADME, organism-based; conditions: in vivo, read-out: Vdss; summary of the method: as §5
[13] = AUC (0 to 24 hrs) in Sprague-Dawley rat at 3 mg/kg,po; format: ADME, organism-based; parameters: time < 24 hr, dose 3 mg/kg, route oral; conditions: in vivo; summary of the method: as §5
[14] = Cmax in Sprague-Dawley rat at 3 mg/kg,po; format: ADME, organism-based; parameters: dose 3 mg/kg, route oral; conditions: in vivo; summary of the method: as §5
[15] = Half life in Sprague-Dawley rat at 3 mg/kg,po; format: ADME, organism-based; conditions: in vivo; summary of the method: as §5
[16] = Volume of distribution at steady state in Sprague-Dawley rat at 3 mg/kg,po; format: ADME, organism-based; conditions: in vivo
Summary of the method: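 Male Sprague Dawley rats, fasted, single oral dose of 3 mg/kg. A parallel arm received 1 mg/kg IV. Plasma was sampled for pharmacokinetics over 0-24 hr. Steady-state volume of distribution is reported […], in mL/kg.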

[17] = Oral bioavailability in Sprague-Dawley rat at 3 mg/kg; format: ADME, organism-based; conditions: in vivo; summary of the method: as §5
Mus musculus [18] = test: Reduction in total plasma ceramide level in C57BL6 mouse administered through gavage after 6 hrs by mass spectrometry relative to vehicle-treated control; format: functional
Summary of the method: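 Normal C57bl6 mice given a single oral dose at six dose levels, n=3 per group. Plasma collected 6 h post dose. C16:0, C20:0, C22:0, C24:0 and C24:1 ceramides measured by mass spectrometry and summed; total reduction calculated versus vehicle. ED50 derived from the dose-response; mean ± SEM.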

Rattus norvegicus [19] = test: Reduction in vLDL level in cholic acid/cholesterol-fed Sprague-Dawley rat model of dyslipidemia at 60 mg/kg administered bid through oral gavage measured after 1 week by FPLC analysis relative to vehicle-treated control; format: functional, organism-based; summary of the method: as §3
Rattus norvegicus [20] = test: Reduction in total plasma ceramide level in cholic acid/cholesterol-fed Sprague-Dawley rat model of dyslipidemia at 30 to 60 mg/kg administered bid through oral gavage measured after 1 week by FPLC analysis relative to vehicle-treated control; format: functional, organism-based; summary of the method: as §3
Mus musculus [21] = test: Reduction in total plasma ceramide level in diet-induced obese C57BL6 mouse administered daily through oral gavage for 28 days measured 2 hrs post last dose relative to lean control; format: functional, organism-based
Summary of the method: (§6)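 DIO mice dosed orally for 28 days, with myriocin as positive control and lean mice as reference. Total and C18:0 plasma ceramides measured 2 h after the final dose.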

Mus musculus [22] = test: Reduction in plasma C18:0 ceramide level in diet-induced obese C57BL6 mouse at 1 to 60 mg/kg administered daily through oral gavage for 28 days measured 2 hrs post last dose relative to lean control; format: functional, organism-based; summary of the method: as §6
[23] = Toxicity in rat assessed as induction of gastric enteropathy during 14 days toxicology study; conditions: in vivo, 336 h
Mus musculus [24] = test: Reduction in serum insulin AUC in diet-induced obese C57BL6 mouse at 1 to 60 mg/kg, po qd for 4 weeks by oral glucose tolerance test relative to lean control; format: functional, organism-based
Summary of the method: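 After 4 weeks of oral dosing, DIO mice underwent an oral glucose tolerance test. Insulin and glucose AUC compared with lean mice; trend assessed by ANOVA trend analysis.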

[25] = Toxicity in diet-induced obese C57Bl/6 mouse assessed as change in food intake at 1 to 60 mg/kg, po qd for 4 weeks; format: organism-based; conditions: in vivo, 672 h
Summary of the method: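 Food intake monitored in DIO mice during 4 weeks of daily oral dosing.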

[26] = Drug uptake in diet-induced obese C57Bl/6 mouse serum at 1 mg/kg, po qd for 4 weeks measured 6 hrs post last dose; format: ADME, organism-based; conditions: read-out: Drug uptake; summary of the method: as §4
[27] = Drug uptake in diet-induced obese C57Bl/6 mouse serum at 3 mg/kg, po qd for 4 weeks measured 6 hrs post last dose; format: ADME, organism-based; conditions: read-out: Drug uptake; summary of the method: as §4
[28] = Drug uptake in diet-induced obese C57Bl/6 mouse serum at 10 mg/kg, po qd for 4 weeks measured 6 hrs post last dose; format: ADME, organism-based; conditions: read-out: Drug uptake; summary of the method: as §4
[29] = Drug uptake in diet-induced obese C57Bl/6 mouse serum at 30 mg/kg, po qd for 4 weeks measured 6 hrs post last dose; format: ADME, organism-based; conditions: read-out: Drug uptake; summary of the method: as §4
[30] = Drug uptake in diet-induced obese C57Bl/6 mouse serum at 60 mg/kg, po qd for 4 weeks measured 6 hrs post last dose; format: ADME, organism-based; conditions: read-out: Drug uptake; summary of the method: as §4
[31] = Drug uptake in diet-induced obese C57Bl/6 mouse liver at 3 mg/kg, po qd for 4 weeks measured 6 hrs post last dose; format: ADME, organism-based; conditions: read-out: Drug uptake; summary of the method: as §4
[32] = Drug uptake in diet-induced obese C57Bl/6 mouse liver at 10 mg/kg, po qd for 4 weeks measured 6 hrs post last dose; format: ADME, organism-based; conditions: read-out: Drug uptake; summary of the method: as §4
[33] = Drug uptake in diet-induced obese C57Bl/6 mouse liver at 30 mg/kg, po qd for 4 weeks measured 6 hrs post last dose; format: ADME, organism-based; conditions: read-out: Drug uptake; summary of the method: as §4
[34] = Drug uptake in diet-induced obese C57Bl/6 mouse liver at 60 mg/kg, po qd for 4 weeks measured 6 hrs post last dose; format: ADME, organism-based; conditions: read-out: Drug uptake; summary of the method: as §4
[35] = Ratio of drug uptake in diet-induced obese C57Bl/6 mouse liver to serum at 1 mg/kg, po qd for 4 weeks measured 6 hrs post last dose; format: ADME, organism-based; summary of the method: as §4
[36] = Ratio of drug uptake in diet-induced obese C57Bl/6 mouse liver to serum at 3 mg/kg, po qd for 4 weeks measured 6 hrs post last dose; format: ADME, organism-based; summary of the method: as §4
[37] = Ratio of drug uptake in diet-induced obese C57Bl/6 mouse liver to serum at 10 mg/kg, po qd for 4 weeks measured 6 hrs post last dose; format: ADME, organism-based; summary of the method: as §4
[38] = Ratio of drug uptake in diet-induced obese C57Bl/6 mouse liver to serum at 30 mg/kg, po qd for 4 weeks measured 6 hrs post last dose; format: ADME, organism-based; summary of the method: as §4
[39] = Ratio of drug uptake in diet-induced obese C57Bl/6 mouse liver to serum at 60 mg/kg, po qd for 4 weeks measured 6 hrs post last dose; format: ADME, organism-based; summary of the method: as §4
Mus musculus [40] = test: Reduction in total liver ceramide level in diet-induced obese C57BL6 mouse at 1 to 60 mg/kg administered daily through oral gavage for 28 days measured 6 hrs post last dose relative to lean control; format: functional, organism-based
Summary of the method: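 Liver total ceramide levels measured in DIO mice after 4 weeks of oral dosing.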

## CCCCCCC(=O)c1cc(-c2ccc(CC(=O)O)cc2)c2nccn2c1
[1]
  IC50: 0.00519 µM
[2]
  inhibition: Dose-dependent effect
[3]
  EC50: 0.977 µM
[4]
  fraction unbound: < 0.02
Rattus norvegicus [5]
  Activity: Dose-dependent effect
[6]
  pKa: 4.73
[7]
  logP: 3.97
[8]
  concentration at 6 h: 463 ng/g
[9]
  AUC(0-t) at 24 h: 1.27 µg·h/mL
[10]
  Cmax: 2.54 µg/mL
[11]
  half-life: 2.13 h
[12]
  Vd: 0.574 L/kg
[13]
  AUC(0-t) at 24 h: 2.92 µg·h/mL
[14]
  Cmax: 1.5 µg/mL
[15]
  half-life: 1.48 h
[16]
  Vdss: 1.84 L/kg
[17]
  bioavailability: 75%
Mus musculus [18]
  Activity: Dose-dependent effect
Mus musculus [18]; C57BL6, po
  ED50: 1.04 mg/kg
Rattus norvegicus [19]
  Activity: Active
Rattus norvegicus [20]
  Activity: Active
Mus musculus [21]
  Activity: Dose-dependent effect
Mus musculus [22]
  Activity: Active
[23]
  Activity: Toxic
Mus musculus [24]
  Activity: Active
[25]
  Activity: Non-Toxic
[26]
  concentration at 6 h: 0.088 µg/mL
[27]
  concentration at 6 h: 0.264 µg/mL
[28]
  concentration at 6 h: 0.341 µg/mL
[29]
  concentration at 6 h: 0.677 µg/mL
[30]
  concentration at 6 h: 3.35 µg/mL
[31]
  concentration at 6 h: 789 ng/g
[32]
  concentration at 6 h: 2850 ng/g
[33]
  concentration at 6 h: 6580 ng/g
[34]
  concentration at 6 h: 181000 ng/g
[35]
  Kp at 6 h: 5
[36]
  Kp at 6 h: 3
[37]
  Kp at 6 h: 8
[38]
  Kp at 6 h: 10
[39]
  Kp at 6 h: 54
Mus musculus [40]
  Activity: Active
